# Screening data: PubChem, several laboratories
# Most compounds without a hit are left out; they make up all but 1.6% or so of the library.
# Scp-1 inhibitor: Scp-1 (human) phosphatase inhibition. Q9GZU7. Recombinant Scp1, phosphopeptide, malachite green phosphate absorbance. inhibition, % at 20 µM. 340,000 compounds, 0.88% hits. AID 493091;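 active means inhibition above about 50% at 20 µM, limit read from the data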;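 further: plate controls were DMSO wells with enzyme for no effect and wells lacking enzyme for full effect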
# Target sequence (Q9GZU7 76-261 limits assumed): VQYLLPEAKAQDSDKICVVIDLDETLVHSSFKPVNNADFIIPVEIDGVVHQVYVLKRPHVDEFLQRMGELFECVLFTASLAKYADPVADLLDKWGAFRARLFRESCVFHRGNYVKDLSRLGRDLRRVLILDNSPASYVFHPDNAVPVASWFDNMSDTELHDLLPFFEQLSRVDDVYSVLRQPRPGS
#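 assay system = SCP-1 phosphatase catalytic domain, residues 76-261 | buffer or medium = 50 mM Tris acetate pH 5.5, 0.005% Tween-20, 10 mM MgCl2 | incubation = enzyme reaction 45 min at room temperature, colour 5 min, stabilisation 30 min | signal = Phosphate-binding colour reagent, absorbance read at 630 nm | measure = % inhibition at 20 µM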
# STEP inh: inhibitors of human striatal-enriched phosphatase STEP. AID 588621. P54829. recombinant STEP, OMFP fluorogenic substrate, fluorescence. inhibition, % at 20 µM. 360,000 compounds, 0.25% hits;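 active means inhibition at 20 µM, scaled per plate between control wells, above about 37%, limit read from the data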;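 further: 0% = DMSO with enzyme and substrate and 100% = substrate only without enzyme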
#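 Measure: Control-normalized % inhibition with plate pattern correction | Test system: STEP phosphatase, cell-free reaction | Medium: pH 6.0 Bis-Tris with DTT and Tween 20 | Technique: Fluorescence, 480/540 nm | Times: Reaction 20 min, ambient temperature | Doses: Single compound dose of 20 µM, 1% DMSO final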
# F508del corr: correctors of CFTR F508del function in bronchial epithelial cells; CFBE cells, YFP halide quenching; stimulated with forskolin plus potentiator P3; % fluorescence drop versus neutral controls; activity (quench increase), % at 7.58 µM; 350,000 compounds, 0.36% hits;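 active means mean added fluorescence quench of at least 8% versus neutral control, with both replicates also reaching 8%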;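 further: cells transiently co-express mutant CFTR-F508del with the halide-sensitive YFP; corrector assay measuring rescue of mutant channel to the surface after 24 h compound exposure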
# DNMT1 block: DNMT1 (human) enzyme inhibition | P26358 | DNMT1 molecular beacon, Hinp1I cleavage, fluorescence | inhibition (reported as % activation of signal), % at 10 µM | 360,000 compounds, 0.83% hits; in the data active means inhibition above about 50%
# LMPTP inh: LMPTP (human) inhibition; 360,000 compounds, 0.22% hits; inhibition, % at 20 µM; AID 651560; recombinant LMPTP-A, OMFP fluorogenic substrate, fluorescence intensity;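 active means compounds that cut the enzyme signal by at least half of the control window in the single-dose screen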;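 further: plate controls were DMSO wells with enzyme plus substrate for no effect and substrate without enzyme for full effect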
# Target sequence (P24666 whole entry, looked up): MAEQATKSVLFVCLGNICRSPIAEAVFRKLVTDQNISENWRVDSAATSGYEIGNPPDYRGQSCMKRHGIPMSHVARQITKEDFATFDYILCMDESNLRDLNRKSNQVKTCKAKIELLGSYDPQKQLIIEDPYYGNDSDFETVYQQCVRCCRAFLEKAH
#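 Material: LMPTP-A; amount: 0.625 nM enzyme; doses: single 20 µM dose; times: reaction 50 min, room temperature, dark; technique: fluorescence intensity of OMFP turnover product; benchmarks: no-enzyme and uninhibited controls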
# SUMO1 PPI mod: SUMO1-SIM interaction modulation; SUMO1 binding to a labelled peptide, TR-FRET, 1 h; inhibition, % at 20 µM; 360,000 compounds, 0.33% hits; in the data active means inhibition above about 37%
# Target sequence (P63165 whole entry, looked up): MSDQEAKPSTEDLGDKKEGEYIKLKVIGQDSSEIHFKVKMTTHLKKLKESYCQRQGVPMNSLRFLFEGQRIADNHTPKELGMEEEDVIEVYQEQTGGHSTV
# DNMT1 interf DR: shows spectral interference in the DNMT1 beacon assay; shares compounds with DNMT1 block; molecular beacon fluorescence, spectral interference counter-screen; IC50, µM; 200 tested, under 10 active; AID 602382; call rule not given here
# DNMT1 confirm: confirmation of human DNMT1 inhibitors; shares compounds with DNMT1 block; DNMT1 molecular beacon HinP1I cleavage, fluorescence; inhibition, % at 10 µM; 2,300 compounds, 8% hits;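 active means average inhibition of at least 30% in the single-concentration confirmation test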
# Beacon interf: counter-screen for DNMT1 inhibitors: spectral interference | shares compounds with DNMT1 block | DNMT1 molecular beacon spectral interference counterscreen, fluorescence 485/520 | activation (fluorescence interference), % at 10 µM | 2,300 compounds, 1% hits | AID 602387;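 active means activation of at least 30% at 10 µM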;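 further: DNMT1 catalytic domain with a HinP1I cleavage step and a FAM/dabcyl DNA beacon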
# Starred values were filed as active, the others as inactive; / = no result shown.
SMILES,Scp-1 inhibitor,STEP inh,F508del corr,DNMT1 block,LMPTP inh,SUMO1 PPI mod,DNMT1 confirm,Beacon interf,others
CSc1nc(NCCOCCO)c2sc3nc(-c4ccco4)c4c(c3c2n1)CCC4,0.3,2.0,/,87.2*,2.0,23.2,20.2,18.7,
C(=C\c1nc(N2CCCC2)c2ccccc2n1)/c1ccccc1,17.6,1.6,/,60.5*,84.8*,-1.6,2.8,2.6,
O=[N+]([O-])c1ccc(-c2cc(-c3ccc(Cl)cc3)n[nH]2)cc1,-4.1,0.2,/,91.0*,6.5,46.9*,9.1,-1.1,
CC(=O)OCCNc1cc(N2CCN(C)CC2)c2noc3c2c1C(=O)c1ccccc1-3,7.0,4.8,0.3,-14.7,3.7,-35.0,/,/,
COc1cc(CCc2ccccc2)c(C(=O)O)c(O)c1C/C=C(/C)CCC=C(C)C,1.3,-0.6,1.3,61.1*,2.3,77.2*,84.5*,-8.5,DNMT1 interf DR=>99
COc1cc2c(c(OC)c1O)C(=O)CO2,2.0,4.0,-1.5,-0.4,1.8,1.9,/,/,
O=C(NN=Cc1c(O)ccc2ccccc12)C1CC1,-7.6,-1.3,2.9,-0.8,-0.5,-19.0,/,/,
CCNC(=O)Nc1ccc2c(c1)C(=O)N(C)[C@H]1CC[C@H](CC(=O)NC3CCCCC3)O[C@H]1CO2,/,/,-1.3,/,/,/,/,/,
C[C@H](NC(=O)C[C@H]1CC[C@@H](NC(=O)Nc2ccc3c(c2)OCO3)[C@H](CO)O1)c1ccccc1,/,/,1.7,/,/,/,/,/,
COc1ccccc1NC(=O)N[C@@H]1CC[C@H](CCn2cc(-c3ccccc3OC)nn2)O[C@H]1CO,/,/,0.9,/,/,/,/,/,
COC(=O)c1cc(C#N)c(=O)[nH]c1C,-4.0,1.1,-0.4,88.7*,-1.4,-2.1,6.5,5.0,
CO[C@H]1CN(C)C(=O)c2cc(NS(C)(=O)=O)ccc2OC[C@@H](C)NC[C@H]1C,/,/,-2.8,/,/,/,/,/,
CN1C(=O)c2cc(NS(=O)(=O)c3ccc(F)cc3)ccc2OC[C@H]2O[C@@H](CC(=O)O)CC[C@@H]21,/,/,0.4,/,/,/,/,/,
Cc1ccc(S(=O)(=O)N(CC(=O)N/N=C/c2cccc(Cl)c2)c2cccc3cccnc23)cc1,-3.1,7.9,/,52.6*,2.4,0.9,2.5,6.4,
CNC(=O)C[C@H]1CC[C@H]2[C@H](COc3ccc(NC(=O)Nc4ccc(F)c(F)c4)cc3C(=O)N2C)O1,/,/,1.0,/,/,/,/,/,
C[C@H](CO)N1C[C@H](C)[C@@H](CN(C)C(=O)NC2CCCC2)Oc2ncc(C3=CCCC3)cc2C1=O,/,/,0.8,/,/,/,/,/,
CSc1ccccc1NC(=O)c1cc(-c2cccnc2)nc2ccc(Br)cc12,3.8,7.1,0.7,56.0*,3.6,10.0,0.0,-4.5,
Cc1cc(C(=O)Nc2ccc3c(c2)CCC3)ccc1[N+](=O)[O-],-14.9,2.5,2.2,77.7*,1.9,-4.0,3.3,5.3,
C[C@@H]1CN([C@@H](C)CO)C(=O)c2cc(NC(=O)CCCCCC(=O)Nc3ccccc3N)ccc2O[C@@H]1CN(C)C,/,/,0.7,/,/,/,/,/,
O=C(O)c1cc(-c2ccc(/C=C3\NC(=O)N(c4ccc(Cl)cc4)C3=O)o2)ccc1Cl,74.0*,39.0,/,98.8*,2.4,28.6,20.8,-1.5,
CNS(=O)(=O)c1cccc(C(=O)OCC(=O)N2CCCC2)c1,1.8,-2.2,-1.6,5.8,0.1,-2.2,/,/,
NS(=O)(=O)c1ccc(N/C=C\C(=O)c2ccc3ccccc3c2)cc1,-0.9,3.1,/,88.1*,11.7,3.1,2.1,3.4,
Cc1ccc(NC(=O)CSc2nc3ccccc3c3nc4ccccc4n23)cc1,2.9,-0.4,/,51.5*,-0.5,2.0,1.8,-6.3,
CN(C(=O)C1Cc2c(-c3ccccc3Oc3ccccc3)ccnc2O1)c1ccccc1 (stereo not drawn),/,-2.4,-3.1,75.6*,8.9,4.7,3.6,10.4,
O=c1c(Cl)c(N/N=C/c2ccc(Cl)cc2)cnn1-c1ccccc1,19.5,3.1,/,80.0*,54.2*,-1.0,5.0,2.5,
SMILES,Scp-1 inhibitor,STEP inh,F508del corr,DNMT1 block,LMPTP inh,SUMO1 PPI mod,DNMT1 confirm,Beacon interf,others
O=C(CCNS(=O)(=O)c1ccccc1C(F)(F)F)N1CCCCCCC1,-4.9,-2.1,-1.6,52.5*,0.4,2.4,2.0,3.2,
CC(C)NC(=O)Nc1ccc2c(c1)CC(=O)N([C@@H](C)CO)C[C@@H](C)[C@@H](CN(C)S(C)(=O)=O)O2,/,/,-2.0,/,/,/,/,/,
COc1ccc(NC(=O)c2cc3c(=O)n(C)c4ccccc4c3s2)cc1OC,-3.1,-3.7,/,74.8*,0.6,4.2,2.3,-2.1,
C[C@H](CO)N1C[C@H](C)[C@H](CN(C)Cc2ccc(-c3ccccc3)cc2)Oc2ccc(NS(=O)(=O)c3ccc(Cl)cc3)cc2C1=O,/,/,3.1,/,/,/,/,/,
O=C(Nc1ccc(Cl)cc1)c1cc(-c2cccs2)on1,4.0,7.6,5.2,50.4*,21.3,16.4,1.0,1.9,
C[C@@H]1CN([C@H](C)CO)C(=O)c2cc(NC(=O)c3ccccc3)ccc2O[C@@H](C)CCCCO[C@H]1CN(C)S(=O)(=O)c1cn(C)cn1,/,/,-1.2,/,/,/,/,/,
O=C(O)c1ccc(C(=O)c2ccc3c(c2)C(=O)N(CCO)C3=O)cc1,-2.0,-0.6,-0.4,88.2*,0.9,-23.8,-0.3,1.1,
Cc1ccc(-c2cnc3c(c2)C(=O)N([C@@H](C)CO)C[C@@H](C)[C@@H](CN(C)Cc2ccccc2C(=O)O)O3)cc1,/,/,0.5,/,/,/,/,/,
Cc1cc(C)c2oc(-c3ccc(C)c(NC(=S)NC(=O)c4cccs4)c3)nc2c1,-1.6,2.1,/,51.4*,1.7,-0.3,5.2,-5.7,
O=S(=O)(c1ccc(NC(=S)N2CCCCC2CO)cc1)N1CCOCC1 (stereo not drawn),/,-0.8,-3.1,60.2*,-1.1,-0.3,-0.6,-4.1,
Cc1c(C(=O)OCC(=O)N2CC(=O)Nc3ccccc32)oc2ccc(Br)cc12,-6.1,4.8,/,51.2*,1.0,-1.1,1.0,1.5,
O=C(CC1Oc2ccccc2NC1=O)NC1CC1 (stereo not drawn),/,1.5,0.3,96.5*,-0.1,0.3,2.1,2.6,
COC(=O)c1ccc(N2CCS(=O)(=O)CC2)cc1,6.6,-4.9,-3.3,58.7*,0.1,2.6,1.7,3.5,
O=C(CSc1nnnn1-c1ccccc1)Nc1nsc(-c2ccc(Cl)cc2)n1,0.3,1.7,/,71.3*,9.3,6.4,-0.5,-4.1,
